Test system: HeLa
Assay: Cytotoxicity against human HeLa cells by MTT assay
Assay type: functional, cell-based
Procedure, shortened: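 HeLa human cervical cancer cells were tested by MTT viability assay, following a previously published protocol. Doxorubicin was run as the reference cytotoxic control. Values are reported as IC50 in µM.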

| Structure (SMILES) | IC50 [µM] |
| --- | --- |
| O=c1c(O)c(-c2ccccc2)oc2cc(O)cc(O)c12 [GALANGIN] | ≥ 10 |
| O=c1cc(-c2ccccc2)oc2cc(O)cc(O)c12 [CHRYSIN] | ≥ 10 |
| O=C1C[C@@H](c2ccccc2)Oc2cc(O)cc(O)c21 [PINOCEMBRIN] | ≥ 10 |
| COc1cc(O)c2c(=O)c(O)c(-c3ccc(O)c(O)c3)oc2c1 [RHAMNETIN] | 7.8 |
| COc1ccc(/C=C/C(=O)O)cc1O [ISOFERULIC ACID] | ≥ 10 |
| COc1cc(-c2oc3cc(O)cc(O)c3c(=O)c2O)ccc1O [ISORHAMNETIN] | ≥ 10 |
| COc1cc(C2Oc3c(c(OC)cc(O)c3C(=O)/C=C/c3ccccc3)CC2O)ccc1O (configuration not stated) | 6.4 |
| O=c1c(O)c(-c2ccc(O)c(O)c2)oc2cc(O)cc(O)c12 [QUERCETIN] | ≥ 10 |
| O=c1cc(-c2ccc(O)cc2)oc2cc(O)cc(O)c12 [APIGENIN] | ≥ 10 |
| COc1cc(O)c(C(=O)/C=C/c2ccccc2)c2c1C[C@H](O)[C@@H](c1cc(O)cc(O)c1)O2 | 7.3 |
| COc1cc(O)c(C(=O)/C=C/c2ccccc2)c2c1C[C@@H](O)[C@H](c1cc(O)cc(O)c1)O2 | 7.1 |
| COc1cc(O)cc2c1C(=O)C(O)C(c1ccccc1)O2 (configuration not stated) | ≥ 10 |

— ChEMBL document CHEMBL1151846, “Cytotoxic constituents of chinese propolis” (J Nat Prod, 2009)
